{"data": "Results from different studies", "target": "Membrane-associated tyrosine- and threonine-specific cdc2-inhibitory kinase (PKMYT1, Homo sapiens, UniProt Q99640)", "Residues used in one study (Q99640 1-499)": "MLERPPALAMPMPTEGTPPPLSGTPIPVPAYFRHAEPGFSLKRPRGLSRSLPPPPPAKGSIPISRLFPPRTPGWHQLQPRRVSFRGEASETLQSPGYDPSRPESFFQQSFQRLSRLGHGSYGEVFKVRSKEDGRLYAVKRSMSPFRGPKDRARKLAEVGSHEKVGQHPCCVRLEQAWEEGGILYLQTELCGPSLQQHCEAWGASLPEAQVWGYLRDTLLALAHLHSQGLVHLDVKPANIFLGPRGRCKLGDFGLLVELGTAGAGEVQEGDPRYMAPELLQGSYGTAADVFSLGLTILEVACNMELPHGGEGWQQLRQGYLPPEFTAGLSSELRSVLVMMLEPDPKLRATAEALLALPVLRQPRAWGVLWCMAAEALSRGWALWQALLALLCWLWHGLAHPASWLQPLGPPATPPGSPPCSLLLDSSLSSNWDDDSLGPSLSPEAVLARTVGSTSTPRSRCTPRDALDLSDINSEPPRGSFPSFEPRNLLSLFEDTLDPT", "note": "Each line is one published result; the experiments were not run side by side."}
{"Compound": "O=C(c1ccc(Nc2ncc(Cl)c(-c3cc4ccccc4s3)n2)cc1)N1CCC(N2CCCC2)CC1", "test": "binding, competition with immobilised ligand", "conditions": "1 µM", "remaining binding": "87%"}
{"Compound": "CCC(=O)N[C@@H]1CC[C@H](C(=O)N(C)c2ccc(-c3nc4ccccc4o3)cc2)C1", "test": "cell-free assay, competition with immobilised ligand", "conditions": "1 µM", "remaining binding": "100%"}
{"Compound": "CC1CCCN1c1nccc(-c2cnn3ncccc23)n1 (centres unmarked)", "test": "binding", "conditions": "1 µM", "remaining binding": "97%"}
{"Compound": "c1cncc(-c2cccc(Nc3nccc(NC4CCCCC4)n3)c2)c1", "test": "binding, competition with immobilised ligand", "conditions": "10 µM", "remaining binding": "96%"}
{"Compound": "Cc1cnn2ncc(-c3ccnc(N(C)C)n3)c2c1", "test": "binding", "conditions": "1 µM", "remaining binding": "100%"}
{"Compound": "CC(=O)c1c(NS(C)(=O)=O)c2cc(-c3ccc(Cl)cc3)c(-c3ccc(Cl)cc3Cl)nc2n(C)c1=O", "test": "cell-free assay, competition with immobilised ligand", "conditions": "1 µM", "remaining binding": "99%"}
{"Compound": "COc1cnc(Nc2cccc(S(N)(=O)=O)c2)nc1N1CCN(c2ccccc2)CC1", "test": "binding, competition with immobilised ligand", "conditions": "1 µM", "remaining binding": "89%"}
{"Compound": "COc1cc(-c2cn(C3CCc4c(F)cccc4N(CC(F)(F)F)C3=O)nn2)ccc1-n1cnc(C)c1 (centres unmarked)", "test": "cell-free assay, competition with immobilised ligand", "conditions": "1 µM", "remaining binding": "100%"}
{"Compound": "O=C(c1ccc(Nc2nccc(-c3cc4ccccc4s3)n2)cc1)N1CCC(N2CCCC2)CC1", "test": "binding, competition with immobilised ligand", "conditions": "1 µM", "remaining binding": "70%"}
{"Compound": "O=C(Nc1ccc(Oc2ccc(F)cc2)cc1)N1CCc2ncccc2[C@H]1c1ccc(F)cc1", "test": "cell-free assay, competition with immobilised ligand", "conditions": "1 µM", "remaining binding": "63%"}
{"Compound": "O=C(c1ccc(Nc2ncc(Cl)c(-c3ccc(Cl)s3)n2)cc1)N1CCC(N2CCCC2)CC1", "test": "binding, competition with immobilised ligand", "conditions": "1 µM", "remaining binding": "100%"}
{"Compound": "O=C1CCc2cc(Nc3cc(OC4CCOCC4)c([N+](=O)[O-])cc3Cl)ccc2N1", "test": "cell-free assay, competition with immobilised ligand", "conditions": "1 µM", "remaining binding": "79%"}
{"Compound": "N[C@H]1CCN(c2nccc(-c3cnn4ncccc34)n2)C1", "test": "binding", "conditions": "1 µM", "remaining binding": "91%"}
{"Compound": "O=C(NCC1CCOCC1)c1n[nH]cc1NC(=O)c1c(F)cccc1F", "test": "binding, competition with immobilised ligand", "conditions": "1 µM", "remaining binding": "72%"}
{"Compound": "CN(C)c1nccc(-c2cnc3ncccn23)n1", "test": "binding", "conditions": "1 µM", "remaining binding": "88%"}
{"Compound": "O=C(Nc1cccnn1)N1CC(C/C=C/c2cncc(Oc3ccc(C(F)(F)F)cn3)n2)C1", "test": "cell-free assay, competition with immobilised ligand", "conditions": "1 µM", "remaining binding": "100%"}
{"Compound": "C[C@H]1CCN(c2nccc(-c3cnn4ncccc34)n2)C1", "test": "binding", "conditions": "1 µM", "remaining binding": "100%"}
{"Compound": "CNC(=O)[C@@H]1CC[C@@H](n2c(-c3ccc4cnccc4c3)nc3ccc(C(=O)NCc4cccc(C(N)=O)c4)cc32)C1", "test": "binding, competition with immobilised ligand", "conditions": "1 µM", "remaining binding": "100%"}
{"Compound": "F[C@@H]1CCN(c2nccc(-c3cnn4ncccc34)n2)C1", "test": "binding", "conditions": "1 µM", "remaining binding": "100%"}
{"Compound": "Nc1ncc2c(n1)-c1c([nH]c3ccc(C#CC4CC4)cc13)CCCC2", "test": "binding, competition with immobilised ligand", "conditions": "1 µM", "remaining binding": "98%"}
